From ChEMBL document CHEMBL2176936, “Identification of a 4-(hydroxymethyl)diarylhydantoin as a selective androgen receptor modulator” (J Med Chem, 2012) come the findings set out here.

The test system of data set [1] is Rattus norvegicus. Nature of the data set: Anabolic activity in ORX rat model assessed as weight of levator ani muscle at 30 mg/kg/day, po administered for 4 days. It is filed as functional. In outline: (§1)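 Hershberger-type model in castrated immature male rats: left untreated one week after castration, then dosed four days (test compounds oral; testosterone propionate sc). Levator ani and ventral prostate weights normalised to body weight; activity % = (W/BW treated − W/BW ORX)/(W/BW sham − W/BW ORX) × 100. A50 = dose giving 50% activity on the tissue.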

The subject of data set [2] is Rattus norvegicus. Put plainly: Androgenic activity in ORX rat model assessed as weight of ventral prostate at 30 mg/kg/day, po administered for 4 days. It is filed as functional, Prostate gland. In a few lines: as §1
Data set [3] in a line: Oral bioavailability in rat at 10 mg/kg and 3 mg/kg, iv. It is filed as ADME, organism-based. The following applies: in vivo. In outline:
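Absolute oral bioavailability in rats: single oral dose 10 mg/kg in EtOH/PEG400/H₂O (1/79/20, v/v/v) compared with single iv dose 3 mg/kg in DMSO/PEG400/H₂O (1/65/34, v/v/v).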

In data set [4] the test system is Rattus norvegicus. Nature of the data set: Androgenic activity in ORX rat model assessed as weight of ventral prostate at 10 mg/kg/day, po administered for 4 days. Type of data set: functional, Prostate gland. In a few lines:
as §1

Data set [5] is described as follows: Oral bioavailability in monkey. It is filed as ADME, organism-based, Macaca mulatta. The settings on record: rhesus monkey, in vivo.
For data set [6], the system named is Rattus norvegicus. Nature of the data set: Anabolic activity in ORX rat model assessed as weight of levator ani muscle at 10 mg/kg/day, po administered for 4 days. It is filed as functional. In outline:
as §1

Data set [7] can be described thus: Clearance in Sprague-Dawley rat at 3 mg/kg, iv. Type of data set: ADME, organism-based. Details: dose 3 mg/kg, route intravenous. The following applies: in vivo. In outline: (§2)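 Male Sprague-Dawley rats, single dose: iv 3 mg/kg in DMSO/PEG200/H₂O (1/79/20, v/v/v), or oral 10 mg/kg in EtOH/PEG200/H₂O (1/79/20, v/v/v). Two groups of three rats; N = 2 rats for one arm. CL, T1/2, Vdss, AUC(0−∞) and F derived.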

Data set [8] is described as follows: Oral bioavailability in Sprague-Dawley rat at 10 mg/kg. The settings on record: in vivo. It is filed as ADME, organism-based. In a few lines: as §2
Data set [9] can be described thus: AUC (0 to infinity) in Sprague-Dawley rat at 3 mg/kg, iv. It is filed as ADME, organism-based. Also on record: dose 3 mg/kg, route intravenous, time infinity. The settings on record: plasma.
A short description of data set [10]: Half life in Sprague-Dawley rat at 10 mg/kg, po. It is filed as ADME, organism-based. Also on record: dose 10 mg/kg, route oral. The following applies: in vivo. In outline: as §2
A short description of data set [11]: Volume of distribution at steady state in Sprague-Dawley rat at 3 mg/kg, iv. It is filed as ADME, organism-based. Details: dose 3 mg/kg, route intravenous. The settings on record: in vivo, read-out: Vdss. In outline: as §2
The nature of data set [12]: AUC (0 to infinity) in Sprague-Dawley rat at 10 mg/kg, po. Type of data set: ADME, organism-based. Details: time infinity, dose 10 mg/kg, route oral. The following applies: plasma.
The nature of data set [13]: Half life in Sprague-Dawley rat at 3 mg/kg, iv. Type of data set: ADME, organism-based. Also on record: dose 3 mg/kg, route intravenous. The settings on record: in vivo. In a few lines:
as §2

The subject of data set [14] is Rattus norvegicus. Put plainly: […] activity in ORX rat model assessed as increase in prostate weight at 10 mg/kg/day, po administered for 3 months relative to sham-treated control. Type of data set: functional, Prostate gland. In a few lines:
(§3)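 Rats castrated at seven weeks of age, then given compound orally for three months in a prophylactic setting at 10 mg/kg/day. Levator ani and prostate weights normalised with sham-operated rats set to 100% and ORX rats set to 0%.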

In data set [15] the test system is Rattus norvegicus. Nature of the data set: Anabolic activity in ORX rat model assessed as dose required for 50% activity on levator ani muscle po administered for 4 days. It is filed as functional. In a few lines: as §1
In data set [16] the test system is Rattus norvegicus. Nature of the data set: […] activity in ORX rat model assessed as activity on ventral prostate at 30 mg/kg/day, po administered for 4 days. Type of data set: functional, Prostate gland. In outline:
as §1

Data set [17] concerns Rattus norvegicus. Nature of the data set: Anabolic activity in ORX rat model assessed as increase in levator ani muscle weight at 10 mg/kg/day, po administered for 3 months relative to sham-treated control. Type of data set: functional. In outline:
as §3

Data set [18] relates to Rattus norvegicus. Nature of the data set: Androgenic activity in ORX rat model assessed as dose required for 50% activity on ventral prostate po administered for 4 days. Type of data set: functional, Prostate gland. In a few lines:
as §1

In data set [19] the test system is Rattus norvegicus. Put plainly: Androgenic activity in ORX rat model assessed as weight of ventral prostate at 1 mg/kg/day, sc administered for 4 days. It is filed as functional, Prostate gland. The settings on record: route subcutaneous. In outline: as §1
Data set [20] concerns Rattus norvegicus. Nature of the data set: Anabolic activity in ORX rat model assessed as weight of levator ani muscle at 1 mg/kg/day, sc administered for 4 days. The following applies: route subcutaneous. It is filed as functional. In outline: as §1

`CN1C(=O)N(c2ccc(C#N)c(C(F)(F)F)c2)C(=O)[C@@]1(C)c1ccc(O)cc1`: the Activity in the data set on Rattus norvegicus [1] amounted to 77%; with Rattus norvegicus [2], 26%; in the data set with Rattus norvegicus [4] it was 12%. Further, the bioavailability in data set [3] and in data set [5] was less than 9% throughout.

As for `CN1C(=O)N(c2ccc(C#N)c(C(F)(F)F)c2)C(=O)[C@]1(CO)c1ccccc1`, the Activity in the data set with Rattus norvegicus [6] turned out to be 101%.

In the case of `CN1C(=O)N(c2ccc(C#N)c(C(F)(F)F)c2)C(=O)C1(C)c1ccc(O)cc1` (racemic), the Activity is on record as 89% in the data set with Rattus norvegicus [1], 16% in the data set with Rattus norvegicus [2], 8% in the data set on Rattus norvegicus [4] and 68% with Rattus norvegicus [6]. In data set [3], this compound displayed a bioavailability of 1.5%.

As for `CN1C(=O)N(c2ccc(Cl)c(Cl)c2)C(=O)C1(CO)c1ccccc1` (racemic), the Activity stood at 23% in the data set with Rattus norvegicus [4] and 96% with Rattus norvegicus [6].

As for `CCN1C(=O)N(c2ccc(C#N)c(C(F)(F)F)c2)C(=O)C1(CO)c1ccccc1` (racemic), the bioavailability in data set [3] turned out to be 76%. In addition, the Activity with Rattus norvegicus [4] turned out to be 59%; with Rattus norvegicus [6] it was 112%.

In the case of `CC(C)N1C(=O)N(c2ccc(C#N)c(C(F)(F)F)c2)C(=O)C1(CO)c1ccccc1` (racemic), the values for the Activity in the data set on Rattus norvegicus [4] and in the data set on Rattus norvegicus [6] were 60% and 109%, respectively.

For the compound `C#CCN1C(=O)N(c2ccc(C#N)c(C(F)(F)F)c2)C(=O)C1(CO)c1ccccc1` (racemic), the Activity in the data set on Rattus norvegicus [4] is 43%; in the data set on Rattus norvegicus [6], 96%.

In the case of `CN1C(=O)N(c2ccc(C#N)c(C(F)(F)F)c2)C(=O)C1(C)c1ccc2[nH]ccc2c1` (racemic), the bioavailability in data set [3] came to 19%.

On to `CN1C(=O)N(c2ccc(C#N)c(C(F)(F)F)c2)C(=O)C1(C)c1ccc2[nH]cnc2c1` (racemic), for which the bioavailability in data set [3] came out at 100%.

Regarding `CN1C(=O)N(c2ccc(C#N)c(C(F)(F)F)c2)C(=O)C1(CO)c1ccccc1` (racemic), the Activity in the data set on Rattus norvegicus [1] stood at 96%; with Rattus norvegicus [2], 14%; with Rattus norvegicus [4], 13%. In [3], this compound returned a bioavailability of 63%.

Regarding `COc1ccc(C2(CO)C(=O)N(c3ccc(C#N)c(C(F)(F)F)c3)C(=O)N2C)cc1` (racemic), the Activity with Rattus norvegicus [1] was 130%; in the data set on Rattus norvegicus [2], 95%. This compound had a bioavailability in data set [3] of 25%.

`CN1C(=O)N(c2ccc(C#N)c(C(F)(F)F)c2)C(=O)C1(CO)c1ccc(O)cc1` (racemic): the results for the Activity with Rattus norvegicus [1] and in the data set on Rattus norvegicus [2] were 82% and 55%, respectively. The same compound yielded a bioavailability in [3] of 15%.

For `CN1C(=O)N(c2ccc(C#N)c(C(F)(F)F)c2)C(=O)C1(CO)c1ccccc1Cl` (racemic), the Activity was determined as 7% with Rattus norvegicus [4] and 26% with Rattus norvegicus [6].

Regarding `CN1C(=O)N(c2ccc(C#N)c(C(F)(F)F)c2)C(=O)C1(CO)c1cccc(Cl)c1` (racemic), the Activity came out at 16% in the data set with Rattus norvegicus [4] and 66% in the data set on Rattus norvegicus [6].

In [3], `CN1C(=O)N(c2ccc(C#N)c(C(F)(F)F)c2)C(=O)C1(CO)c1ccc(Cl)cc1` (racemic) displayed a bioavailability of 99%. Also, the Activity in the data set on Rattus norvegicus [4] came to 0%; in the data set with Rattus norvegicus [6], 35%.

Regarding `CN1C(=O)N(c2ccc(C#N)c(C(F)(F)F)c2)C(=O)C1(CO)c1ccc(F)cc1` (racemic), in [3], the bioavailability is 87%.

On to `CN1C(=O)N(c2ccc(C#N)c(C(F)(F)F)c2)C(=O)C1(CO)c1cccc(C#N)c1` (racemic), for which the Activity in the data set on Rattus norvegicus [4] is on record as 26%; with Rattus norvegicus [6], 84%.

As for `CN1C(=O)N(c2ccc(C#N)c(C(F)(F)F)c2)C(=O)C1(CO)c1ccc(C#N)cc1` (racemic), the Activity in the data set with Rattus norvegicus [4] is 11%; with Rattus norvegicus [6], 12%.

For `Cc1cccc(C2(CO)C(=O)N(c3ccc(C#N)c(C(F)(F)F)c3)C(=O)N2C)c1` (racemic), the Activity in the data set with Rattus norvegicus [4] is reported as 0%; with Rattus norvegicus [6], 24%.

In data set [7], `CN1C(=O)N(c2ccc(C#N)c(C(F)(F)F)c2)C(=O)[C@@]1(CO)c1ccccc1` [GLPG0492] yielded a clearance of 21.7 mL/min/kg. The bioavailability in data set [8] and in [3] was 56% each time. For the same compound, the AUC(0-inf) in data set [9] stood at 2360 ng·h/mL; in data set [12] it was 4680 ng·h/mL. Moreover, the Activity was found to be 106% in the data set with Rattus norvegicus [1]; 26% in the data set with Rattus norvegicus [2]; 24% in the data set with Rattus norvegicus [4]; 101% in the data set with Rattus norvegicus [6]; 25% in the data set on Rattus norvegicus [14]; 0.75 mg/kg/day in the data set with Rattus norvegicus [15]. The Activity with Rattus norvegicus [17] turned out to be 117%. The half-life in data set [10] is 2.2 h; in data set [13], 1.5 h. In [11], the Vd was found to be 2.5 L/kg. Moreover, the “%max” value in the data set on Rattus norvegicus [16] was 30%.

For the compound `CCC(=O)O[C@H]1CC[C@H]2[C@@H]3CCC4=CC(=O)CC[C@]4(C)[C@H]3CC[C@]12C` [TESTOSTERONE PROPIONATE], the Activity is reported as 0.2 mg/kg/day in the data set with Rattus norvegicus [18], 73% with Rattus norvegicus [19], 99% in the data set on Rattus norvegicus [20] and 0.3 mg/kg/day in the data set with Rattus norvegicus [15].
